Source: paper PMC2862812 (Biochimica et biophysica acta, 2009)
Where no end group is shown, it is not given here.

test: Tryptophan fluorescence of peptides in phosphate buffer without lipid; type: physicochemical; settings: no lipid; from fluorescence and CD
Summary of the method: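 7 μM peptide in buffer without liposomes, pH 8 or 4 (adjusted with dilute NaOH/HCl), temperature-controlled. Trp emission 310–450 nm, excitation 295 nm, slits 2–4/2 nm; CD spectra recorded in parallel.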

Row | Compound | State of the peptide in aqueous solution (solubility / aggregation)
1 | AAEQNPIYWARYADWLFTDLPLLLLDLLALLVDADEGT [3D] | aggregated state of the peptide in solution even at low concentrations
2 | AAEQNPIYWARYADWLFTTPLLLLELALLVDADEGT [D25E] | remain soluble and monomeric in solution
3 | AAEQNPIYWARYAEWLFTTPLLLLDLALLVDADEGT [D14E] | remain soluble and monomeric in solution

The next lines start with the values.

Row | State of the peptide in aqueous solution (solubility / aggregation) | Compound
4 | unfolded and monomeric | CC[C@H](C)[C@H](NC(=O)[C@@H]1CCCN1C(=O)[C@H](CC(N)=O)NC(=O)[C@H](CCC(N)=O)NC(=O)[C@H](CCC(=O)O)NC(=O)[C@H](C)NC(=O)[C@H](C)N)C(=O)N[C@@H](Cc1ccc(O)cc1)C(=O)N[C@@H](Cc1c[nH]c2ccccc12)C(=O)N[C@@H](C)C(=O)N[C@@H](CCCNC(=N)N)C(=O)N[C@@H](Cc1ccc(O)cc1)C(=O)N[C@@H](C)C(=O)N[C@@H](CC(=O)O)C(=O)N[C@@H](Cc1c[nH]c2ccccc12)C(=O)N[C@@H](CC(C)C)C(=O)N[C@@H](Cc1ccccc1)C(=O)N[C@H](C(=O)N[C@H](C(=O)N1CCC[C@H]1C(=O)N[C@@H](CC(C)C)C(=O)N[C@@H](CC(C)C)C(=O)N[C@@H](CC(C)C)C(=O)N[C@@H](CC(C)C)C(=O)N[C@@H](CC(=O)O)C(=O)N[C@@H](CC(C)C)C(=O)N[C@@H](C)C(=O)N[C@@H](CC(C)C)C(=O)N[C@@H](CC(C)C)C(=O)N[C@H](C(=O)N[C@@H](CC(=O)O)C(=O)N[C@@H](C)C(=O)N[C@@H](CC(=O)O)C(=O)N[C@@H](CCC(=O)O)C(=O)NCC(=O)N[C@H](C(=O)O)[C@@H](C)O)C(C)C)[C@@H](C)O)[C@@H](C)O [WT, reference compound]
5 | probably, more aggregated in solution | AAEQNPIYWARYADWLFTTPLLLLALALLVDADEGT [D25A]
